An excerpt weighted towards active compounds, which were near 5.1% of everything screened.
ERa SRC1 inh = ERα–SRC-1 coactivator interaction inhibitors, primary screen, biochemical, TR-FRET, ERα LBD, estradiol-bound. 1.7% of 86,000 active. AID 629, 2007. Estrogen receptor (Homo sapiens), P03372. TR-FRET ER-alpha LBD / SRC-1 peptide. inhibition, % at 25.6 µM; in the data active = inhibition above about 50%
ERa SRC1 pot = enhancers of ERα–SRC-1 coactivator binding, primary screen, biochemical, TR-FRET, ERα LBD, low estradiol; Estrogen receptor (Homo sapiens), P03372; coactivator binding (% of control), % at 25.6 µM; 1.3% of 86,000 active; TR-FRET ERalpha-LBD/SRC-Cy5 coactivator binding, 2 h; 100 = basal binding, no effect; AID 639, 2007; in the data active = activity above about 200%;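 note: binding measured in presence of low estradiol as agonist stimulus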
ERb coact inh = inhibitors of ERβ-SRC1 coactivator interaction, primary screen, biochemical, TR-FRET, ERβ LBD, SRC-1 peptide. Estrogen receptor beta (Homo sapiens), Q92731. TR-FRET ER-beta LBD / SRC1-Cy5 peptide binding; receptor agonist-loaded with 1 µM estradiol. inhibition, % at 25.6 µM. 1.3% of 86,000 active. AID 633, 2007;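 active = compounds whose percent inhibition of the receptor-coactivator binding signal exceeds about 50% in the single-dose screen, limit read from the data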
SF-1 act = activators of human SF-1, primary screen, cell-based, CHO-K1, Gal4-SF-1 LBD, luciferase luminescence; 1.9% of 65,000 active; AID 522, 2006; Steroidogenic factor 1 (Homo sapiens), Q13285; CHO-K1 Gal4-SF-1 LBD luciferase reporter; % increase over DMSO SF-1-specific signal; activation, % at 10 µM;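 active = activation above the mean activation of all tested compounds plus 3 SD, cut at about 50% in these data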
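Material: CHO-K1 cells with Gal4–hSF-1 LBD chimera plus Gal4-driven luciferase / Input: 4,000 CHO-K1 cells per well / Incubation: compound exposure 20 h at 37 °C / Signal: luminescence read 15 min after SteadyLite luciferase reagent, after room-temperature equilibration / Read-out: percent activation versus DMSO / Benchmarks: DMSO negative control and −SF1 background wells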
BAP1 block = inhibitors of BAP1 deubiquitinase, primary screen, biochemical, Ub-AMC fluorescence, kinetic; calls only at 20 µM; 0.48% of 72,000 active; recombinant BAP1, Ub-AMC hydrolysis fluorescence kinetic; stronger effect = lower value;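 active = activity remaining at or below 50% of control, provided the compound also passes the data quality filters; inactive = the rest, including low values that fail the filters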
Target sequence (Q92560 whole entry, looked up): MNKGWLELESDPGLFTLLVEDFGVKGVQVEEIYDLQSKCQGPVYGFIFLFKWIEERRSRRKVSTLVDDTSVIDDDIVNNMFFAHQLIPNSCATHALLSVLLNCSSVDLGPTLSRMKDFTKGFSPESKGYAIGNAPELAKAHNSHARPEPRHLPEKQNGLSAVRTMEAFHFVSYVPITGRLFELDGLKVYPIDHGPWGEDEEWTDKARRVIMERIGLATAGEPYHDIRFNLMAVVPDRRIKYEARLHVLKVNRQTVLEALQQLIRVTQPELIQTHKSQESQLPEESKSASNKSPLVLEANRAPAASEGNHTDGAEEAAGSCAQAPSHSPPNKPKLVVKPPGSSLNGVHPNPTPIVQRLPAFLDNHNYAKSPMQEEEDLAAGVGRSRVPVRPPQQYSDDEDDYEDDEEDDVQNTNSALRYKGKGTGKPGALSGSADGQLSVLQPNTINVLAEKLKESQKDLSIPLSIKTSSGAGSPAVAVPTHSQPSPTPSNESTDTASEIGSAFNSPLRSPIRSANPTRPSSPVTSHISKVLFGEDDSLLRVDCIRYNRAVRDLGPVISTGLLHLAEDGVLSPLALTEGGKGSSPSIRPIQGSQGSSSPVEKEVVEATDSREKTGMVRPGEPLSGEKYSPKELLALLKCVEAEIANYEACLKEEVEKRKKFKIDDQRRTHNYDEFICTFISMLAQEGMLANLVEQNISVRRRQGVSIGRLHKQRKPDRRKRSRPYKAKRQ
RORA act = activators of orphan receptor RORA, primary screen, cell-based, luminescence; Nuclear receptor ROR-alpha (Homo sapiens), P35398; CHO-K1 Gal4-RORA LBD luciferase reporter; percent increase over mock-subtracted basal signal; activation, % at 10 µM; 1.5% of 65,000 active; AID 560, 2006;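 active = activation above the mean of all tested compounds plus 3 SD, cut at about 49% in these data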
Numbers stand for hits; – = inactive; · = not tested or not shown; [ ] = another dose, or the depositor's remark.

SMILES	ERa SRC1 inh	ERa SRC1 pot	ERb coact inh	SF-1 act	BAP1 block	RORA act
Cc1ccc2nc(Nc3ccc4[nH]c(=O)[nH]c4c3)c(-n3nc(C)cc3C)nc2c1	·	·	·	–	–	59
CCN=C1SC(CC(=O)NC(C)C)C(=O)N1CC (configuration not stated)	–	853[fluorescence artefact?]	–	·	·	·
CCC1CCCCN1C(=O)c1c[nH]c2ccc(S(=O)(=O)N(C)c3ccc(Cl)cc3)cc2c1=O (configuration not stated)	57.6[fluorescence artefact?]	–	–	·	·	·
Cc1ccc(-c2cc(C(=O)NC3=NCCS3)c3cc(Br)ccc3n2)o1	52[fluorescence artefact?]	281[fluorescence artefact?]	–	–	–	–
C/C=C(/C(=C/C)c1ccc(O)cc1)c1ccc(O)cc1	–	741	–	–	–	–
CCOC(=O)c1c(NC(=O)c2ccccc2F)sc(C(C)=O)c1C	·	·	·	·	–	·
CCN1C(=S)SC(=O)C1=C1C=C(C)N(CCOC)C(C)=C1	–	–	–	–	·	–
Cc1ccc(-c2nc(NC(=O)CSc3nnc4scc(-c5ccccc5)n34)ns2)cc1	–	203[fluorescence artefact?]	–	–	–	–
COc1ccc2cc3cc(C(=O)NCCc4ccc(OC)c(OC)c4)oc3nc2c1	–	–	–	–	–	–
CC1CCCCN1CC(=O)Nc1sc2c(c1C#N)CCC2 (configuration not stated)	–	–	53	–	–	–
Cc1ccc(C(=O)Nc2sc3c(c2C(=O)O)CCCCC3)o1	–	–	–	–	–	77
O=C(O)c1ccccc1C(=O)Nc1ccc2c(c1)OCCO2	·	·	·	·	–	·
c1ccc(CSc2nnc(-c3cccs3)o2)cc1	–	–	–	52	–	50
CC1(C)Cc2ccccc2C(CCl)=N1	·	·	·	·	–	·
COC(=O)c1ccc(Cn2nc(C)c(Br)c2C)cc1	–	–	66[fluorescence artefact?]	–	–	–
CC(Oc1ccc(Cl)cc1Cl)C(=O)NC1CCSC1=O (configuration not stated)	–	–	–	–	–	–
CC(C)(C)c1ccc(C(=O)Oc2ccc(Cl)cc2)cc1	·	·	·	·	–	·
CCC(c1nnnn1Cc1ccc2c(c1)OCO2)N1CCN(c2ccc(F)cc2)CC1 (configuration not stated)	–	–	78.7[fluorescence artefact?]	–	–	–
O=C(CSc1ccccn1)c1ccc2c(c1)OCO2	–	–	–	61	–	–
O=C(CSc1ncnc2c1oc1ccccc12)Nc1ccccc1F	–	406.4[fluorescence artefact?]	54.8[fluorescence artefact?]	–	–	–
Cc1cc(=O)c2ccc3ccccc3c2[nH]1	–	–	–	·	·	·
CCCCOC(=O)Cn1c2ccc(OC)cc2c2nc3ccccc3nc21	53[fluorescence artefact?]	227[fluorescence artefact?]	–	·	·	·
c1ccc(COCCOCCN2CCOCCOCCOCCOCCOCC2)cc1	·	·	·	·	–	·
CCc1c(C#N)c(N)nc2sc(C(=O)c3ccc(Br)cc3)c(N)c12	·	·	·	·	–	·
Cc1ccnc(NC(=O)c2c(O)c3ccccc3n(C)c2=O)c1	–	344.6[fluorescence artefact?]	–	76.1	–	74.5
SMILES	ERa SRC1 inh	ERa SRC1 pot	ERb coact inh	SF-1 act	BAP1 block	RORA act
Cc1cc(C(=O)CSc2nnnn2-c2ccccc2)c(C)n1CC1CCCO1 (configuration not stated)	–	–	–	68	–	–
Cc1ccc(N2C(=O)C(Cl)=C(Nc3ccccc3F)C2=O)c(C)c1	·	·	·	·	–	·
Cn1c(=O)n(CCOc2ccccc2Cl)c2ccccc21	–	–	–	71	–	–
CCc1ccc2nc(NC(=O)c3ccc4c(=O)[nH]c(CN5CCOCC5)nc4c3)sc2c1	69	–	–	–	–	–
CCOC(=O)c1ccc2nc(NC(=O)c3ccco3)sc2c1	–	–	–	–	–	–
CC(C)Cn1c(N(C)C)nc2c1c(=O)[nH]c(=O)n2C	·	·	·	·	–	·
COc1ccc(N2C(=O)C(N3C(=O)c4ccc([N+](=O)[O-])cc4C3=O)C2c2cc(Br)ccc2OC)cc1 (configuration not stated)	·	·	·	·	–	·
COc1cc(OC)c(-c2nc3cnccc3n2C)cc1OC	–	–	–	–	–	–
